The test system of test [1] is MCF7. The test is described as follows: Growth inhibition of human MCF7 cells by MTT assay. The test is classed as functional, cell-based. Put shortly:
(§1)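 MTT viability. Cells seeded for 24 h, then exposed to compound for 48 h in DMEM/F-12 or DMEM with 5% FBS. Vehicle controls received matching DMSO. MTT added at 0.5 mg/mL for 3 h at 37 °C. Formazan dissolved in DMSO and absorbance read at 570 nm.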

The test system of test [2] is A549. Put plainly: Growth inhibition of human A549 cells by MTT assay. Format: functional, cell-based. Put shortly: as §1
On the technique in general: Formazan colour is commonly taken as a measure of viable cells.

The test system of another test is Hep 3B2. The test is described as follows: Growth inhibition of human Hep3B cells by MTT assay. Format: functional, cell-based. In short, it runs like this:
as §1

Test [3] deals with T1, Prostaglandin G/H synthase 1 (Ovis aries, UniProt P05979).
T1 sequence (P05979 whole entry): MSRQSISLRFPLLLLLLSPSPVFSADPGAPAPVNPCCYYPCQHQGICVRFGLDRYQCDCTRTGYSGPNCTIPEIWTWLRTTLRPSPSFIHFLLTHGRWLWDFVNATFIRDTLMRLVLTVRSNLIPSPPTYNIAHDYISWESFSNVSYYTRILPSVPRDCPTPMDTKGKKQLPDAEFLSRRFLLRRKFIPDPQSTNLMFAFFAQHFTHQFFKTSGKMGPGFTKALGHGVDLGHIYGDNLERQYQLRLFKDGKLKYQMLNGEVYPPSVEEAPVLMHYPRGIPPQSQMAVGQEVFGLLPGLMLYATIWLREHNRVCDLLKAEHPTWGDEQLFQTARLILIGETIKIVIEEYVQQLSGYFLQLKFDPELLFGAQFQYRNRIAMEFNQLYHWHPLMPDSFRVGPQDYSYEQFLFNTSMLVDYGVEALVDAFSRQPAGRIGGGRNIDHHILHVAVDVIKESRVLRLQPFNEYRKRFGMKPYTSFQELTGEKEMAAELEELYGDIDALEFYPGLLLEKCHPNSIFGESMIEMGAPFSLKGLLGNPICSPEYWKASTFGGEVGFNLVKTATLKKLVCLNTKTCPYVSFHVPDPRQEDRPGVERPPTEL
Put plainly: Inhibition of ovine COX1 assessed as reduction in PGH2 formation by measuring PGF2alpha by colorimetric assay. In short, it runs like this:
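Colorimetric COX inhibitor screening kit run per the manufacturer, using ovine COX-1. IC50 calculated from three determinations.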

The test system of a further test is PC-3. Put plainly: Anticancer activity against human PC3 cells. The test is classed as functional, cell-based.
The subject of test [4] is MCF7. The test is described as follows: Anticancer activity against human MCF7 cells. Format: functional, cell-based.
In test [5] the target is Activin receptor type-1-like (Homo sapiens) (UniProt P37023). Put plainly: Inhibition of ALK1 (unknown origin) at 10 uM using [33P]-ATP after 20 to 40 mins by scintillation counting method.
Test [6] has as its target AMP-activated protein kinase (AMPK) alpha-1/beta-1/gamma-1 (Homo sapiens) (UniProt P54619+Q9Y478+Q13131). Put plainly: Inhibition of AMPK alpha1/beta1/gamma1 (unknown origin) at 10 uM using [33P]-ATP after 20 to 40 mins by scintillation counting method. The test is classed as protein-complex assay.
For test [7], the target named is Mitogen-activated protein kinase kinase kinase 5 (Homo sapiens) (UniProt Q99683). Put plainly: Inhibition of ASK1 (unknown origin) at 10 uM using [33P]-ATP after 20 to 40 mins by scintillation counting method.
Test [8] deals with Tyrosine-protein kinase Blk (Homo sapiens) (UniProt P51451). Put plainly: Inhibition of BLK (unknown origin) at 10 uM using [33P]-ATP after 20 to 40 mins by scintillation counting method.
In test [9] the target is Casein kinase I isoform alpha (Homo sapiens) (UniProt P48729). Put plainly: Inhibition of CK1alpha1 (unknown origin) at 10 uM using [33P]-ATP after 20 to 40 mins by scintillation counting method.
Test [10] deals with Dual specificity tyrosine-phosphorylation-regulated kinase 3 (Homo sapiens) (UniProt O43781). Put plainly: Inhibition of DYRK3 (unknown origin) at 10 uM using [33P]-ATP after 20 to 40 mins by scintillation counting method.
For test [11], the target named is Ephrin type-A receptor 1 (Homo sapiens) (UniProt P21709). Put plainly: Inhibition of EPHA1 (unknown origin) at 10 uM using [33P]-ATP after 20 to 40 mins by scintillation counting method.
Test [12] deals with Vascular endothelial growth factor receptor 1 (Homo sapiens) (UniProt P17948). The test is described as follows: Inhibition of FLT1 (unknown origin) at 10 uM using [33P]-ATP after 20 to 40 mins by scintillation counting method.
For test [13], the target named is Rhodopsin kinase GRK1 (Homo sapiens) (UniProt Q15835). The test is described as follows: Inhibition of GRK1 (unknown origin) at 10 uM using [33P]-ATP after 20 to 40 mins by scintillation counting method.
The target of test [14] is Glycogen synthase kinase-3 alpha (Homo sapiens) (UniProt P49840). Put plainly: Inhibition of GSK3alpha (unknown origin) at 10 uM using [33P]-ATP after 20 to 40 mins by scintillation counting method.
The target of test [15] is Ribosomal protein S6 kinase alpha-5 (Homo sapiens) (UniProt O75582). Put plainly: Inhibition of MSK1 (unknown origin) at 10 uM using [33P]-ATP after 20 to 40 mins by scintillation counting method.
In test [16] the target is 3-phosphoinositide-dependent protein kinase 1 (Homo sapiens) (UniProt O15530). The test is described as follows: Inhibition of PDK1 (unknown origin) at 10 uM using [33P]-ATP after 20 to 40 mins by scintillation counting method.
Test [17] addresses cGMP-dependent protein kinase 1 (Homo sapiens) (UniProt Q13976). Put plainly: Inhibition of PRKG1 (unknown origin) at 10 uM using [33P]-ATP after 20 to 40 mins by scintillation counting method.
Test [18] has as its target Serine/threonine-protein kinase Sgk1 (Homo sapiens) (UniProt O00141). Put plainly: Inhibition of SGK1 (unknown origin) at 10 uM using [33P]-ATP after 20 to 40 mins by scintillation counting method.
For test [19], the system named is A549. The test is described as follows: Induction of apoptosis in human A549 cells assessed as caspe-3/7 activation at 5 to 20 uM incubated for 24 hrs by Caspase-Glo 3/7 luminescence assay. Format: functional, cell-based. Put shortly:
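A549 cells plated at 1 x 10^4 per well and allowed 24 h to settle. Medium removed, then compounds added for 24 h at 5, 10 and 20 μM. Vehicle controls received equivalent DMSO. Caspase-3/7 activity read by Caspase-Glo 3/7 luminescence (RLU). Mean ± S.D. (n = 5), experiment done 3 times. Compared with vehicle by one-way ANOVA with Dunnett's test.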

IC50, inhibition and Activity data for 14 compounds are collected here from ChEMBL document CHEMBL4043222, “Pyrrolizines: Design, synthesis, anticancer evaluation and investigation of the potential mechanism of action” (Bioorg Med Chem, 2017).

The source made the active and inactive calls. The rule behind the calls is not given here.

Broadly, the IC50 is the concentration at which inhibition is half-maximal. In general, inhibition refers to the change of the read-out against control, counted positive when it falls.

Chain of Glycogen synthase kinase-3 alpha (Homo sapiens) (P49840 2-483 limits assumed): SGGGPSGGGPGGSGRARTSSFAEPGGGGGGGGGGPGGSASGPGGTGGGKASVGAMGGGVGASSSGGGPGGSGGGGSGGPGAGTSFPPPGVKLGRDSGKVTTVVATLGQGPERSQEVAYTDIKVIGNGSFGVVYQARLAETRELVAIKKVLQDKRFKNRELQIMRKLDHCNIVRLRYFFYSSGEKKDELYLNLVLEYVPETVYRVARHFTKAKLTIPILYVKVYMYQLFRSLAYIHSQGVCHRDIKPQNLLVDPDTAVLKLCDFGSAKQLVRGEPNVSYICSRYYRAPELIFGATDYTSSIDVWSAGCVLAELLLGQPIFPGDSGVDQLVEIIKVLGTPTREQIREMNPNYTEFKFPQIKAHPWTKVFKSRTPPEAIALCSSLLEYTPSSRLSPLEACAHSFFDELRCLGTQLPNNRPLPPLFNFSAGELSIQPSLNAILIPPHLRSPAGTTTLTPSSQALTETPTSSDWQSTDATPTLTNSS
Chain of Tyrosine-protein kinase Blk (Homo sapiens) (P51451 2-505 limits assumed): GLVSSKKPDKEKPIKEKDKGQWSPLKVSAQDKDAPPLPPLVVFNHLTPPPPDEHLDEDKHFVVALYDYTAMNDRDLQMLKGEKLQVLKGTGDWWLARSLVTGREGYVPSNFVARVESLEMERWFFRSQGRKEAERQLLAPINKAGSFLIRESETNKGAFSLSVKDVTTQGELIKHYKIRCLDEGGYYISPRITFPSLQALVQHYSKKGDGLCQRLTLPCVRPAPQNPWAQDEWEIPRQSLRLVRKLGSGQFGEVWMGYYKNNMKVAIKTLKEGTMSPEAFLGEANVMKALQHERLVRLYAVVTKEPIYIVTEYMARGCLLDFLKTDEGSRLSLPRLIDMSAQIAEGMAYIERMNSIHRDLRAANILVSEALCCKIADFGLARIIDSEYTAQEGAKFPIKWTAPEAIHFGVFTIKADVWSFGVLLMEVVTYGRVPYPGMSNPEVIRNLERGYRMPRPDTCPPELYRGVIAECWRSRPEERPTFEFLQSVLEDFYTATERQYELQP
Chain of Activin receptor type-1-like (Homo sapiens) (P37023 whole entry): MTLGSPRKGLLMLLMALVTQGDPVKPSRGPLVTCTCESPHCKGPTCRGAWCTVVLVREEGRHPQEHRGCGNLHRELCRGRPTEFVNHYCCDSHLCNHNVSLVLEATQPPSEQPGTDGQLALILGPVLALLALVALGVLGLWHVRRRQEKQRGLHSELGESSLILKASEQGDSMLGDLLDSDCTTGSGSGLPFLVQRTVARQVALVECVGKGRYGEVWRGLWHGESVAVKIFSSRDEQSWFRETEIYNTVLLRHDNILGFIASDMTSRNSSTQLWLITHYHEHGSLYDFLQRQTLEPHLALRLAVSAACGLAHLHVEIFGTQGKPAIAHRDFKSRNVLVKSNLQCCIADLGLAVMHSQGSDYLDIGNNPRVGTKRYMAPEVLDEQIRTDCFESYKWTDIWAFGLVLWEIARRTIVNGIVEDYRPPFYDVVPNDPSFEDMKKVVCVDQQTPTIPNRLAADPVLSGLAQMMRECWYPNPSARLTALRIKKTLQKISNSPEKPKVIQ
Chain of Ephrin type-A receptor 1 (Homo sapiens) (P21709 whole entry): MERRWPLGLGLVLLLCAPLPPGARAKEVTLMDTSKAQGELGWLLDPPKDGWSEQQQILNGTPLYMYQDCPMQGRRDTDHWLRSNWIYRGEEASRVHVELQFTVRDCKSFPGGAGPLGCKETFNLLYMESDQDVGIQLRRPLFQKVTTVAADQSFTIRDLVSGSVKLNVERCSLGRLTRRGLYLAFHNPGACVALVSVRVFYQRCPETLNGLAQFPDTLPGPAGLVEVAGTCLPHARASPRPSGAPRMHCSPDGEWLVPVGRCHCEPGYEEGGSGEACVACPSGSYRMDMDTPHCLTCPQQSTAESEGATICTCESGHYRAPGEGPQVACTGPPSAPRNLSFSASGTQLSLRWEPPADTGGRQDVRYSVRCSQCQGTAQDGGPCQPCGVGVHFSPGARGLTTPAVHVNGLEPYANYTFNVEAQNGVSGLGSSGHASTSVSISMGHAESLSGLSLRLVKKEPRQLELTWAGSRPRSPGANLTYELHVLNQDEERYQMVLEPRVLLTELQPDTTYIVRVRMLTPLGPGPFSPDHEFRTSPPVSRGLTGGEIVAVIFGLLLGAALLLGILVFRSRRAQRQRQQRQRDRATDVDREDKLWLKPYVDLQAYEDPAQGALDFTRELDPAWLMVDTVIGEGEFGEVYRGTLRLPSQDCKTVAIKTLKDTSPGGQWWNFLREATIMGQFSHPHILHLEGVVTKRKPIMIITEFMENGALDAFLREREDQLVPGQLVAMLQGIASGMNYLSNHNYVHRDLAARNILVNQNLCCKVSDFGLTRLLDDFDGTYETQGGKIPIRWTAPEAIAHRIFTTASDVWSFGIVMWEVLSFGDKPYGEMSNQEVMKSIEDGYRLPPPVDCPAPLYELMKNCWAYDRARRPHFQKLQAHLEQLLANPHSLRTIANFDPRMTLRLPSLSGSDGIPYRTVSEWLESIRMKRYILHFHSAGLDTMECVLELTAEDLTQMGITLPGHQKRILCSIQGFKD
Chain of Ribosomal protein S6 kinase alpha-5 (Homo sapiens) (O75582 whole entry, looked up): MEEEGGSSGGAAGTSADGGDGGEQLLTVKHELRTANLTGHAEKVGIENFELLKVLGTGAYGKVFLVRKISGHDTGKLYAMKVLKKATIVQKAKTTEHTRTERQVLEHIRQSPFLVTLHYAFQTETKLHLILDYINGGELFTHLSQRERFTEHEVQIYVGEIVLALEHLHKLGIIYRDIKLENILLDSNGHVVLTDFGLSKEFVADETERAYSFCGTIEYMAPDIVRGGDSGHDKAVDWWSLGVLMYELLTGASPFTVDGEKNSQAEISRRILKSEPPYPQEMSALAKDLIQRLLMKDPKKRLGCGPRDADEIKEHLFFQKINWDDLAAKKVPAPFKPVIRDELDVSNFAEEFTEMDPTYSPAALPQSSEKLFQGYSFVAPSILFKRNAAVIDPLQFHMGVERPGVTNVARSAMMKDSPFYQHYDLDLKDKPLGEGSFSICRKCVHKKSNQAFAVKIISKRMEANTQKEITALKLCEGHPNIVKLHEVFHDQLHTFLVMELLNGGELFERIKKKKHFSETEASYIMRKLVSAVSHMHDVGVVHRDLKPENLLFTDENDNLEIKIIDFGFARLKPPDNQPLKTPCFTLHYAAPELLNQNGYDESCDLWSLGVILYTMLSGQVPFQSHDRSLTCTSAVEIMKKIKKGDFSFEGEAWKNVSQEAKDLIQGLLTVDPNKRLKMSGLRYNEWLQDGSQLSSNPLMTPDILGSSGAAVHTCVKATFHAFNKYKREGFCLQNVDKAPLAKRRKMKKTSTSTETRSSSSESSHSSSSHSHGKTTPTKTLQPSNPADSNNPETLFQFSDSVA
Chain of Serine/threonine-protein kinase Sgk1 (Homo sapiens) (O00141 whole entry): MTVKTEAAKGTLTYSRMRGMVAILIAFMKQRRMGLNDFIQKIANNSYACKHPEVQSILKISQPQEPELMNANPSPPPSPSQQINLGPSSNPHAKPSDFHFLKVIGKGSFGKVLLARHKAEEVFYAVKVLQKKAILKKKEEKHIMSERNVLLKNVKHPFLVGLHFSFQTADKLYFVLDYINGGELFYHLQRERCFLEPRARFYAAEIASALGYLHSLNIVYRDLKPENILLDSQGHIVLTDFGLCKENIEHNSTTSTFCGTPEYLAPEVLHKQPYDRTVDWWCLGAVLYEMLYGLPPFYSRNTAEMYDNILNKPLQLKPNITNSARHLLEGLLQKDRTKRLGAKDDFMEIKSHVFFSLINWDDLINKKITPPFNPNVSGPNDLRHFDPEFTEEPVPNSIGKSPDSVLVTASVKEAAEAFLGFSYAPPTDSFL
Chain of 3-phosphoinositide-dependent protein kinase 1 (Homo sapiens) (O15530 whole entry): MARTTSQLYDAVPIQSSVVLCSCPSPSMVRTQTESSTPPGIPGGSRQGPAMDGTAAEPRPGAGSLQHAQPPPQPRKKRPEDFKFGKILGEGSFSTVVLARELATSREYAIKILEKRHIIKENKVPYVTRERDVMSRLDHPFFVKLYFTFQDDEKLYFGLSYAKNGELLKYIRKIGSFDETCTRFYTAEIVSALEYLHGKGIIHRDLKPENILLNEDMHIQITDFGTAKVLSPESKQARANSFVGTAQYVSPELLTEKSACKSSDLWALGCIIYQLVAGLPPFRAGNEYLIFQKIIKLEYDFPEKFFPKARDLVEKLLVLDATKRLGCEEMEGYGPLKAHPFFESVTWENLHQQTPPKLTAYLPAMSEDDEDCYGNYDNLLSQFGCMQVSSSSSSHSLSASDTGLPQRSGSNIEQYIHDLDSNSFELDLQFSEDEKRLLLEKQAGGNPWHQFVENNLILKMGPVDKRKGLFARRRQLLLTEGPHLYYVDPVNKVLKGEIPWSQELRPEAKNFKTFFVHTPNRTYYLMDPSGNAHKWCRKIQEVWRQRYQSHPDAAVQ
Chain of Casein kinase I isoform alpha (Homo sapiens) (P48729 2-337 limits assumed): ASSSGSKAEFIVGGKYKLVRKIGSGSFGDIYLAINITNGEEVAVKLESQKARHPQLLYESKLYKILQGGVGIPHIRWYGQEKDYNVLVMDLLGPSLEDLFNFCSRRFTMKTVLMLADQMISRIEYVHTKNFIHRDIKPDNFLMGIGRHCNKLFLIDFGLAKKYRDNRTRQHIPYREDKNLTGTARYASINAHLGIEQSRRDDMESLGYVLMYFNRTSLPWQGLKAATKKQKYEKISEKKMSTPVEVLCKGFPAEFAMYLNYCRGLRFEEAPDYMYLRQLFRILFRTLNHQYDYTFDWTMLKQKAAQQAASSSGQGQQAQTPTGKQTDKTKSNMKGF

On to `Cc1ccc(NC(=O)c2c(N=Cc3cccnc3)c(C#N)c3n2CCC3)cc1`, for which the IC50 was 18.3 µM in the test with MCF7 [1], 20.5 µM in the test on A549 [2], 34.8 µM in the test with Hep 3B2 and 9.54 µM in [3].
In the case of `N#Cc1c(N=Cc2cccs2)c(C(=O)Nc2ccccc2)n2c1CCC2`, the IC50 was found to be 6.97 µM in the test on MCF7 [1], 12.5 µM in the test on A549 [2], 18.6 µM in the test with Hep 3B2 and 4.96 µM in test [3].
As to `COc1cccc2c1C(=O)c1c(O)c3c(c(O)c1C2=O)C[C@@](O)(C(=O)CO)C[C@@H]3O[C@H]1C[C@H](N)[C@H](O)[C@H](C)O1` [DOXORUBICIN], the IC50 in the test on MCF7 [1] turned out to be 2.3 µM; with Hep 3B2 it was 2.4 µM.
On to `Cc1ccc(NC(=O)c2c(N=Cc3cccs3)c(C#N)c3n2CCC3)cc1`, for which the IC50 worked out at 5.35 µM in the test on MCF7 [1], 11.4 µM in the test with A549 [2], 13.8 µM in the test with Hep 3B2 and 10.4 µM in test [3].
Turning to `N#Cc1c(/N=C/c2ccc([N+](=O)[O-])cc2)c(C(=O)Nc2cc(Cl)cc(Cl)c2)n2c1CCC2`, the IC50 in the test on PC-3 was 8.54 µM; in the test on MCF7 [4], 7.9 µM; with MCF7 [1], 7.9 µM; in the test with A549 [2] it was 16.2 µM; in the test on Hep 3B2, 14 µM.
As to `N#Cc1c(N=Cc2ccco2)c(C(=O)Nc2ccccc2)n2c1CCC2`, the IC50 was 8.35 µM in the test on MCF7 [1], 9.75 µM in the test with A549 [2], 12.8 µM with Hep 3B2 and 6.54 µM in test [3].
The corresponding values for `N#Cc1c(N=Cc2cccnc2)c(C(=O)Nc2ccc(Cl)cc2)n2c1CCC2` are 22.5 µM, 23 µM, 31.2 µM and 5.78 µM.
Taken in the same sequence, the figures for `N#Cc1c(N=Cc2ccco2)c(C(=O)Nc2ccc(Cl)cc2)n2c1CCC2` were 15.7 µM, 28.4 µM, 27.5 µM and 8.41 µM.
On to `Cc1ccc(NC(=O)c2c(N=Cc3ccco3)c(C#N)c3n2CCC3)cc1`, for which the 50% inhibitory concentration (IC50) in the test with MCF7 [1] was 16.1 µM; in the test on A549 [2], 29.4 µM; in the test with Hep 3B2, 24.4 µM; in test [3], 9.23 µM.
Regarding `N#Cc1c(N=Cc2ccc3ccccc3c2)c(C(=O)Nc2ccc(Cl)cc2)n2c1CCC2`, the IC50 was found to be 9.82 µM in the test on MCF7 [1], 11.2 µM in the test on A549 [2], 12.5 µM in the test on Hep 3B2 and 10.6 µM in [3].
For `N#Cc1c(N=Cc2cccs2)c(C(=O)Nc2ccc(Cl)cc2)n2c1CCC2`, the half-inhibitory concentration (IC50) in the test on MCF7 [1] stood at 4.72 µM; in the test with A549 [2] it was 22.8 µM; in the test with Hep 3B2, 11.6 µM; in test [3], 7.68 µM.
In the case of `Cc1ccc(NC(=O)c2ccc(CN3CCN(C)CC3)cc2)cc1Nc1nccc(-c2cccnc2)n1`, the inhibition in test [5] was -14%; in [6] it was -18%; in test [7] it was -5%; in [8] it was 3%; in test [9] it was 0%; in test [10], 10%. Moreover, the inhibition in test [11] was -22%; in [12], 10%; in [13], -2%; in test [14], 1%; in test [15], -49%; in test [16], -34%. The inhibition in [17] is -4%; in [18], -3%.
Take `N#Cc1c(N=Cc2cccnc2)c(C(=O)Nc2ccccc2)n2c1CCC2`: the 50% inhibitory concentration (IC50) in the test with MCF7 [1] is 11.7 µM; with A549 [2], 17.5 µM; in the test on Hep 3B2 it was 25.8 µM; in [3], 11.3 µM.
In the case of `N#Cc1c(N=Cc2ccc3ccccc3c2)c(C(=O)Nc2ccccc2)n2c1CCC2`, the IC50 in the test with MCF7 [1] was found to be 5.77 µM; in the test with A549 [2] it was 7.11 µM; in the test on Hep 3B2 it was 10.2 µM; in test [3], 7.98 µM. In the test with A549 [19], the result was Active.
